# Measurements taken from ChEMBL document CHEMBL1932916, “A carbamate-based approach to primaquine prodrugs: antimalarial activity, chemical stability and enzymatic activation” (Bioorg Med Chem, 2012).
# Active and inactive are the calls of the source. No cut-off for these calls is given here.
# System: not listed separately
# Assay: Dissociation constant, pKa of the compound
# Type: physicochemical
# Conditions: not given
row,pKa,SMILES
1,9.95,COc1cc(NC(C)CCCNC(=O)Oc2ccccc2)c2ncccc2c1 (centres undefined)
2,12.9,CCOC(=O)COC(=O)NCCCC(C)Nc1cc(OC)cc2cccnc12 (centres undefined)
3,10.2,COc1ccc(OC(=O)NCCCC(C)Nc2cc(OC)cc3cccnc23)cc1 (centres undefined)
4,7.14,COc1cc(NC(C)CCCNC(=O)Oc2ccc([N+](=O)[O-])cc2)c2ncccc2c1 (centres undefined)
5,9.38,COc1cc(NC(C)CCCNC(=O)Oc2ccc(Cl)cc2)c2ncccc2c1 (centres undefined)
6,12.4,COc1cc(NC(C)CCCNC(=O)OCC(F)(F)F)c2ncccc2c1 (centres undefined)
7,15.9,CCOC(=O)NCCCC(C)Nc1cc(OC)cc2cccnc12 (centres undefined)

# System: not listed separately
# Assay: Alkaline hydrolysis of the compound assessed as rate constant by HPLC analysis
# Type: physicochemical
# Conditions: not given
# Summary of the method: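 Borate and NaOH buffers with 20% (v/v) acetonitrile, ionic strength 0.5 M (NaClO4), 37 °C. Alkyl carbamates followed by HPLC (RP-8 column, acetonitrile/water/KH2PO4 1 M 55:40:5) as substrate loss and primaquine formation; aliquots neutralised with HCl before injection; aryl carbamates by fixed-wavelength UV decay of substrate. Second-order constant k_OH.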
row,Activity,SMILES
1,3.49 ×10⁻⁷ /M/s,CCCCCCOC(=O)NCCCC(C)Nc1cc(OC)cc2cccnc12 (centres undefined)
2,2.64 M⁻¹ s⁻¹,COc1cc(NC(C)CCCNC(=O)Oc2ccccc2)c2ncccc2c1 (centres undefined)
3,2.5 M⁻¹ s⁻¹,CCOC(=O)COC(=O)NCCCC(C)Nc1cc(OC)cc2cccnc12 (centres undefined)
4,9.1 ×10⁻¹ /M/s,COc1ccc(OC(=O)NCCCC(C)Nc2cc(OC)cc3cccnc23)cc1 (centres undefined)
5,2.4 ×10⁴ /M/s,COc1cc(NC(C)CCCNC(=O)Oc2ccc([N+](=O)[O-])cc2)c2ncccc2c1 (centres undefined)
6,7.17 M⁻¹ s⁻¹,COc1cc(NC(C)CCCNC(=O)Oc2ccc(Cl)cc2)c2ncccc2c1 (centres undefined)
7,3.95 ×10⁻³ /M/s,COc1cc(NC(C)CCCNC(=O)OCC(F)(F)F)c2ncccc2c1 (centres undefined)
8,9.34 ×10⁻⁷ /M/s,CCOC(=O)NCCCC(C)Nc1cc(OC)cc2cccnc12 (centres undefined)

# System: not listed separately
# Assay: Half life in aqueous buffer pH 7.4 by HPLC analysis
# Type: physicochemical
# Conditions: not given
# Summary of the method: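 Non-enzymatic hydrolysis in pH 7.4 phosphate buffer, 20% (v/v) acetonitrile, 37 °C. Reaction followed by HPLC (RP-8 column, acetonitrile/water/KH2PO4 eluant) monitoring substrate loss and primaquine formation.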
row,half-life [h],SMILES
1,288,COc1cc(NC(C)CCCNC(=O)Oc2ccccc2)c2ncccc2c1 (centres undefined)
2,240,CCOC(=O)COC(=O)NCCCC(C)Nc1cc(OC)cc2cccnc12 (centres undefined)
3,> 720,COc1ccc(OC(=O)NCCCC(C)Nc2cc(OC)cc3cccnc23)cc1 (centres undefined)
4,0.035,COc1cc(NC(C)CCCNC(=O)Oc2ccc([N+](=O)[O-])cc2)c2ncccc2c1 (centres undefined)
5,96,COc1cc(NC(C)CCCNC(=O)Oc2ccc(Cl)cc2)c2ncccc2c1 (centres undefined)

# System: Plasma
# Assay: Prodrug activation in 50% human plasma assessed as rate constant by HPLC analysis
# Type: cell-free
# Conditions: not given
# Summary of the method: (§1)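 Pooled heparinised plasma from healthy donors, stored at -70 °C, diluted to 50% (v/v) with pH 7.4 isotonic phosphate buffer. Carbamate added from 10^-2 M stock, 37 °C. Aliquots quenched into acetonitrile, then HPLC quantitation of substrate, primaquine and, for aryl esters, phenol against standards. First-order k_plasma determined in triplicate.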
row,Drug metabolism,SMILES
1,5.34 ×10⁻⁵ /s,COc1cc(NC(C)CCCNC(=O)Oc2ccccc2)c2ncccc2c1 (centres undefined)
2,2.45 ×10⁻⁵ /s,COc1ccc(OC(=O)NCCCC(C)Nc2cc(OC)cc3cccnc23)cc1 (centres undefined)
3,3.06 ×10⁻⁴ /s,COc1cc(NC(C)CCCNC(=O)Oc2ccc(Cl)cc2)c2ncccc2c1 (centres undefined)

# System: Plasma
# Assay: Half life for prodrug activation in 50% human plasma by HPLC analysis
# Type: cell-free
# Conditions: not given
# Summary of the method: as §1
row,t1/2 [h],SMILES
1,3.62,COc1cc(NC(C)CCCNC(=O)Oc2ccccc2)c2ncccc2c1 (centres undefined)
2,7.78,COc1ccc(OC(=O)NCCCC(C)Nc2cc(OC)cc3cccnc23)cc1 (centres undefined)
3,0.00267,COc1cc(NC(C)CCCNC(=O)Oc2ccc([N+](=O)[O-])cc2)c2ncccc2c1 (centres undefined)
4,0.638,COc1cc(NC(C)CCCNC(=O)Oc2ccc(Cl)cc2)c2ncccc2c1 (centres undefined)

# System: Liver
# Assay: Prodrug activation in rat liver homogenate assessed as rate constant by HPLC analysis
# Type: tissue-based
# Conditions: tissue homogenate
# Summary of the method: (§2)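 Liver homogenate at 2 mg protein/mL in pH 7.4 PBS, 37 °C, with NADPH-generating system (glucose-6-phosphate 6.25 mM, NADP 1.25 mM, MgCl2 6 mM, G6PDH 2.5 U/mL). Substrates dissolved in PBS at initial 0.25–5.0 mM. HPLC followed substrate loss and primaquine formation. First-order k_liver determined in triplicate.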
row,Drug metabolism [×10⁻² /hr],SMILES
1,6.63,CCCCCCOC(=O)NCCCC(C)Nc1cc(OC)cc2cccnc12 (centres undefined)
2,7.26,COc1cc(NC(C)CCCNC(=O)Oc2ccccc2)c2ncccc2c1 (centres undefined)
3,6.7,COc1ccc(OC(=O)NCCCC(C)Nc2cc(OC)cc3cccnc23)cc1 (centres undefined)
4,5.85,COc1cc(NC(C)CCCNC(=O)Oc2ccc(Cl)cc2)c2ncccc2c1 (centres undefined)
5,5.04,COc1cc(NC(C)CCCNC(=O)OCC(F)(F)F)c2ncccc2c1 (centres undefined)
6,4.56,CCOC(=O)NCCCC(C)Nc1cc(OC)cc2cccnc12 (centres undefined)

# System: Liver
# Assay: Half life for prodrug activation in rat liver homogenate by HPLC analysis
# Type: tissue-based
# Conditions: in vitro
# Summary of the method: as §2
row,t1/2 [h],SMILES
1,10.4,CCCCCCOC(=O)NCCCC(C)Nc1cc(OC)cc2cccnc12 (centres undefined)
2,9.5,COc1cc(NC(C)CCCNC(=O)Oc2ccccc2)c2ncccc2c1 (centres undefined)
3,10.3,COc1ccc(OC(=O)NCCCC(C)Nc2cc(OC)cc3cccnc23)cc1 (centres undefined)
4,11.8,COc1cc(NC(C)CCCNC(=O)Oc2ccc(Cl)cc2)c2ncccc2c1 (centres undefined)
5,13.7,COc1cc(NC(C)CCCNC(=O)OCC(F)(F)F)c2ncccc2c1 (centres undefined)
6,15.1,CCOC(=O)NCCCC(C)Nc1cc(OC)cc2cccnc12 (centres undefined)

# System: not listed separately
# Assay: Octanol-phosphate buffer partition coefficient, log D of the compound at pH 7.4 after 30 mins by HPLC analysis
# Type: physicochemical
# Conditions: not given
# Summary of the method: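 1-Octanol and pH 7.4 phosphate buffer, mutually pre-saturated, 22 °C. Compound dissolved in octanol and the mixture shaken 30 min to equilibrium. Each phase assayed by HPLC, and D taken as the octanol/buffer peak-area ratio. Mean of three experiments.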
row,logD at 0.5 h,SMILES
1,4.64,CCCCCCOC(=O)NCCCC(C)Nc1cc(OC)cc2cccnc12 (centres undefined)
2,4.27,COc1cc(NC(C)CCCNC(=O)Oc2ccccc2)c2ncccc2c1 (centres undefined)
3,3.09,CCOC(=O)COC(=O)NCCCC(C)Nc1cc(OC)cc2cccnc12 (centres undefined)
4,4.23,COc1ccc(OC(=O)NCCCC(C)Nc2cc(OC)cc3cccnc23)cc1 (centres undefined)
5,4.23,COc1cc(NC(C)CCCNC(=O)Oc2ccc([N+](=O)[O-])cc2)c2ncccc2c1 (centres undefined)
6,4.44,COc1cc(NC(C)CCCNC(=O)Oc2ccc(Cl)cc2)c2ncccc2c1 (centres undefined)
7,3.41,COc1cc(NC(C)CCCNC(=O)OCC(F)(F)F)c2ncccc2c1 (centres undefined)
8,3.02,CCOC(=O)NCCCC(C)Nc1cc(OC)cc2cccnc12 (centres undefined)

# System: Plasma
# Assay: Stability of the compound in 50% human plasma for 3 hrs by HPLC analysis
# Type: ADME, cell-free
# Conditions: not given
# Summary of the method: as §1
row,Stability,SMILES
1,Stable,CCCCCCOC(=O)NCCCC(C)Nc1cc(OC)cc2cccnc12 (centres undefined)
2,Stable,COc1cc(NC(C)CCCNC(=O)OCC(F)(F)F)c2ncccc2c1 (centres undefined)
3,Stable,CCOC(=O)NCCCC(C)Nc1cc(OC)cc2cccnc12 (centres undefined)

# System: Plasma
# Assay: Prodrug activation in 50% human plasma preincubated with 20 mM DIFP by HPLC analysis
# Type: cell-free
# Conditions: not given
# Summary of the method: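 Same 50% human plasma incubation at 37 °C with HPLC monitoring, but plasma pre-incubated with 20 mM DIFP to inhibit serine cholinesterase before substrate addition.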
row,Drug metabolism,SMILES
1,Not Active,COc1cc(NC(C)CCCNC(=O)Oc2ccc(Cl)cc2)c2ncccc2c1 (centres undefined)

# System: Liver
# Assay: Prodrug activation in rat liver homogenate assessed as primaquine release by HPLC analysis
# Type: tissue-based
# Conditions: tissue homogenate
# Summary of the method: as §2
row,Drug metabolism,SMILES
1,Not Active,CCCCCCOC(=O)NCCCC(C)Nc1cc(OC)cc2cccnc12 (centres undefined)
2,Not Active,COc1cc(NC(C)CCCNC(=O)OCC(F)(F)F)c2ncccc2c1 (centres undefined)
3,Not Active,CCOC(=O)NCCCC(C)Nc1cc(OC)cc2cccnc12 (centres undefined)

# System: not listed separately
# Assay: Gametocytocidal activity against Plasmodium berghei ANKA 25R/10 infected in Balb/C mouse assessed as infected mosquitoes at 15 mg/kg, ip after 2 hrs feed Anopheles stephensi mosquitoes for 2 hrs on compound treated animals measured after 10 days post feed by stereomicroscopy (reference value: 91%)
# Type: functional
# Conditions: route intraperitoneal
# Summary of the method: (§3)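 Balb C mice infected ip with 10^7 P. berghei ANKA 25R/10-parasitised erythrocytes. At day 4, once gametocytes were seen on Giemsa films, mice were grouped (six per group). A single ip dose of 15 mg/kg was given, with saline-treated controls run separately for each compound. After 2 h, anaesthetised mice were fed to A. stephensi. Midgut oocysts counted at day 10 post-feed; reported as % infected mosquitoes and mean oocysts per mosquito.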
row,SMILES,Activity [%]
1,CCCCCCOC(=O)NCCCC(C)Nc1cc(OC)cc2cccnc12 (centres undefined),24
2,COc1cc(NC(C)CCCNC(=O)OCC(F)(F)F)c2ncccc2c1 (centres undefined),72
3,CCOC(=O)NCCCC(C)Nc1cc(OC)cc2cccnc12 (centres undefined),19

# System: Plasmodium berghei ANKA
# Assay: Gametocytocidal activity against Plasmodium berghei ANKA 25R/10 infected in Balb/C mouse assessed as reduction in number of oocysts per mosquito at 15 mg/kg, ip after 2 hrs feed Anopheles stephensi mosquitoes for 2 hrs on compound treated animals measured after 10 days post feed by stereomicroscopy
# Type: functional, organism-based
# Parameters: dose 15 mg/kg
# Conditions: not given
# Summary of the method: as §3
row,SMILES,Activity
1,CCCCCCOC(=O)NCCCC(C)Nc1cc(OC)cc2cccnc12 (centres undefined),Active
2,COc1cc(NC(C)CCCNC(=O)Oc2ccccc2)c2ncccc2c1 (centres undefined),Active
3,COc1cc(NC(C)CCCN)c2ncccc2c1 (centres undefined) [PRIMAQUINE],Active
4,CCOC(=O)NCCCC(C)Nc1cc(OC)cc2cccnc12 (centres undefined),Active

# System: not listed separately
# Assay: Gametocytocidal activity against Plasmodium berghei ANKA 25R/10 infected in Balb/C mouse assessed as infected mosquitoes at 15 mg/kg, ip after 2 hrs feed Anopheles stephensi mosquitoes for 2 hrs on compound treated animals measured after 10 days post feed by stereomicroscopy (reference value: 80%)
# Type: functional
# Conditions: route intraperitoneal
# Summary of the method: as §3
row,SMILES,Activity [%]
1,COc1cc(NC(C)CCCNC(=O)Oc2ccccc2)c2ncccc2c1 (centres undefined),65
2,COc1ccc(OC(=O)NCCCC(C)Nc2cc(OC)cc3cccnc23)cc1 (centres undefined),74
3,COc1cc(NC(C)CCCN)c2ncccc2c1 (centres undefined) [PRIMAQUINE],3.9
